# Source: PubChem (The Scripps Research Institute Molecular Screening Center)
# HTR1E antagonist = antagonists of human 5-HT1E serotonin receptor | P28566 | CHO 5-HT1E Ga15 NFAT-bla reporter, FRET, antagonist | inhibition, % at 6 µM | 65,000 tested, 0.99% active | AID 571;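 active = inhibition above a set limit, the mean inhibition across every tested compound plus 3 SD, cut at about 29% in these data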;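 also: signal is the 460 over 535 nm emission ratio of beta-lactamase substrate; 0% = agonist plus DMSO wells and 100% = wells without agonist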
# 5HT1a ag = agonists of human 5-HT1a serotonin receptor | 65,000 tested, 0.56% active | P08908 | activation, % at 10 µM | CHO 5-HT1a Ga15 NFAT-bla reporter, FRET ratio; 0% basal, 100% maximal reference agonist;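 active = activation above the screen-wide mean activation plus 3 SD, cut at about 19% in these data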;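 also: 0% = DMSO wells and 100% = 5-CT at EC100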
# Target sequence (P08908 whole entry, looked up): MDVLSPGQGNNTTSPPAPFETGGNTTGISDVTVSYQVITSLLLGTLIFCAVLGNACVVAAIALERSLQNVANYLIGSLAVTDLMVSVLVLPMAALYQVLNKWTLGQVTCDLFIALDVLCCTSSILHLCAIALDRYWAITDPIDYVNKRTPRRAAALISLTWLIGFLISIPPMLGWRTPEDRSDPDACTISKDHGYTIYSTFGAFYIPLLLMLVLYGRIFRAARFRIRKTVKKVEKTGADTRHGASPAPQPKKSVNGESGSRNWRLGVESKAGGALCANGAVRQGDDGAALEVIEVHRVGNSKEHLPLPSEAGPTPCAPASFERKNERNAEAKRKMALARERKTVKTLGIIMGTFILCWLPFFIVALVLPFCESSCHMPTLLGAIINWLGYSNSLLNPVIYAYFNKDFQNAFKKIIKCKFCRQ
# S1P3 ag = S1P3 (human) receptor agonism; Q99500; S1P3 NFAT-BLA reporter cells, FRET ratio; relative to 1 µM S1P, basal subtracted; activation, % at 4.5 µM; 60,000 tested, 0.1% active;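 active = activation above the screen-wide mean plus 3 SD, cut at about 4.5% in these data, passing the limit was not always enough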
#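 Assay system: CHO cells stably expressing human S1P3, Gα16 and NFAT-β-lactamase reporter. Timing: overnight plating, 4 h compound 37 °C, 2 h substrate RT. Signal: β-lactamase FRET emission ratio 460/535 nm. Measure: percent activation versus median 1 µM S1P response, basal-subtracted, per plate. Repeats: primary screen single test, confirmation screen in triplicate.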
# 5HT1a antag = 5-HT1a (human) receptor antagonism. AID 612. inhibition, % at 10 µM. P08908. CHO 5-HT1a Ga15 NFAT-bla reporter, antagonist mode. 62,000 tested, 0.68% active;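 active = inhibition above the mean of all tested compounds plus 3 SD, cut at about 43% in these data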;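 also: receptor stimulated by 5-CT agonist at 100 nM near EC80; beta-lactamase reporter measured by ratiometric fluorescence of a cleavable substrate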
# 5HT1E ag = 5-HT1E (human) receptor agonism; P28566; activation, % at 6 µM; AID 574; 65,000 tested, 0.69% active; CHO 5-HT1E Ga15 NFAT-bla reporter, FRET; 0% DMSO wells, 100% control agonist wells;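 active = activation above a set limit, the screen-wide mean activation plus 3 SD, cut at about 8.5% in these data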;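 also: 100% = positive control agonist at 1 µM giving full maximal response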
# S1P1 ag pot = activates or potentiates agonism at human S1P1 receptor | activation, % at 9.5 µM | 56,000 tested, 0.57% active | S1P1 CRE-bla cells, forskolin, beta-lactamase FRET, potentiator mode; S1P1 agonist co-added at EC20, 2 nM; 100% = saturating reference agonist, 0% = basal;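 active = activation above a cutoff set at the mean activation of all tested compounds plus 3 SD, cut at about 54% in these data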;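 also: forskolin at 4 µM as EC80 and the EC20 agonist is SEW2871; 100% = SEW2871 at its EC100 plus forskolin at EC80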
# * = called active by the depositor; · = no result shown. Rows were chosen to be rich in hits. Some 3% of all compounds tested hit in one or more screens of this group.
SMILES,HTR1E antagonist,5HT1a ag,S1P3 ag,5HT1a antag,5HT1E ag,S1P1 ag pot
COC(=O)c1cccnc1-n1c(=O)c2cccnc2n(Cc2cccc(OC)c2)c1=O,5,-1,-1,-8,0,12
CCCc1c(CC)c(=N)c2ccccc2n1C,13,-5,-2,3,0,2
COCCN(C(=O)c1ccccc1)c1nnc(-c2cccnc2)s1,-7,-3,0,-1,0,62*
COc1ccc(CN2CCN(c3cccc(C)c3C)CC2)cc1OC,11,29*,0,6,24*,·
CCOC(=O)c1cc2c(=O)n3ccccc3nc2n(CCCOC)c1=NC(C)=O,1,23*,·,-45,7,·
C=CCn1c(SCC(=O)c2cccs2)nc2sc(CC)cc2c1=O,6,2,-2,13,0,93*
CCC1(CC)NC(=O)N(CC(=O)Nc2sc3c(c2C(N)=O)CCC3)C1=O,-8,-1,0,-2,0,-4
CCCCC(c1nnnn1C1CCCC1)N1CCN(C2CCCC2)CC1 (configuration not stated),-3,-2,-1,31,-1,-19
CCOCCCNC(=O)CN1CCN(Cc2ccccc2C)C1=O,-3,-5,0,9,-1,-6
O=C(CSc1nnnn1-c1ccccc1)Nc1nsc(-c2ccc(Cl)cc2)n1,-11,0,0,50*,1,-19
COc1ccccc1N1CCN(C(=O)CSc2nc3ncnc(N)c3[nH]2)CC1,1,1,-1,-8,3,·
Cc1cc(C)nc(-n2nc(C)c(Sc3ccc(F)cc3)c2N)n1,-1,11,60*,-12,0,-74
CC(C)COC(=O)NCCOC(=O)Nc1cccc(Cl)c1,-2,-3,-1,6,0,70*
COC(=O)c1cc2sc(Cl)cc2n1CC(=O)Nc1cccc(SC)c1,-1,-5,-1,48*,-1,26
N=c1c(C(=O)NCc2ccc(F)cc2)cc2c(=O)n3ccccc3nc2n1CCCN1CCOCC1,-5,31*,6,-9,4,-85
Cc1nc(NC(C)c2ccccc2)c2oc3ccccc3c2n1 (configuration not stated),15,-2,-1,2,-1,69
CS(=O)(=O)Nc1ccccc1C(=O)c1ccccc1,3,-3,-1,-7,0,-10
Cc1nc(SCC#N)c2c(C)c(C)sc2n1,35*,1,0,19,2,-43
Nc1ccc2c(C(F)(F)F)cc(=O)oc2c1,42*,6,1,8,2,20
COc1cccc(NC(=O)N2CCN(c3cccc(C)c3)C(C)C2)c1 (configuration not stated),3,-2,0,15,0,7
Cc1ccc(-c2nn3c(-c4ccco4)nnc3c3ccccc23)cc1S(=O)(=O)N1CCOCC1,-9,3,-2,3,-1,-24
COc1ccccc1C(=O)NCCCn1cc(Br)c(C)n1,-12,-3,0,-3,-1,-21
c1ccc(CSc2nnc(-c3c[nH]c4ccccc34)o2)cc1,2,-2,-1,20,0,98*
COCc1cc(C)nc(SCC(=O)Nc2cccc3cccnc23)c1C#N,42*,6,1,1,0,-18
COc1ccccc1N1CCN(C2=CC(=O)CCC2)CC1,0,6,·,18,32*,·
SMILES,HTR1E antagonist,5HT1a ag,S1P3 ag,5HT1a antag,5HT1E ag,S1P1 ag pot
COc1cc2c(O)c3c(c(-c4ccc5c(c4)OCO5)c2cc1OC)C(=O)OC3,34*,-1,-1,21,-1,25
COc1cccc(C(=O)Cn2c(N3CCCCC3)nc3c2c(=O)n(C)c(=O)n3C)c1,1,-2,-1,-8,1,6
CCCc1cc(=O)[nH]c(SCC(=O)N(C)C2CCS(=O)(=O)C2)n1 (configuration not stated),1,-2,0,-4,0,2
CCOc1ccccc1C(=O)Nc1nnc(C(C)C)s1,33*,-1,0,9,0,-19
COc1cccc(N2CCN(c3ncnc4c3cnn4-c3ccc(C)cc3C)CC2)c1,69*,3,-3,48*,3,6
OCCN1CCN(CC(O)COc2ccc3c(c2)OCO3)CC1 (configuration not stated),-5,0,0,-2,16*,9
CCn1nnc(-c2ccccc2NC(=O)c2ccc(-n3cnnn3)cc2)n1,9,0,-1,4,1,-14
Cc1oc(-c2ccc(Cl)cc2)nc1CN1CCC(C(=O)NCCCN2CCOCC2)CC1,-2,0,0,5,1,4
CSc1nc2ccc(NS(=O)(=O)c3ccc4c(c3)OCCO4)cc2s1,-3,-3,·,-3,-1,·
CC(C)Nc1nc(C#N)nc(NC(C)C)n1,31*,1,1,-1,0,-37
COc1cc(NCCCC(C)N)c2ncccc2c1 (configuration not stated),2,-3,0,-9,-1,11
CCn1c2ccccc2c2nc3cc(S(=O)(=O)N4CCOCC4)ccc3nc21,50*,3,2,6,1,-57
Cc1oc(-c2cccc(Cl)c2)nc1CN1CCCC(C(=O)NCCCN2CCOCC2)C1 (configuration not stated),6,30*,-1,16,0,0
Cc1nnc(NCc2ccncc2)c2ccccc12,-5,88*,-1,5,1,-8
Cn1c(C(=O)NCCCN2CCN(c3ccccc3F)CC2)cc2c(=O)n(C)c3ccccc3c21,-17,17,0,73*,18*,-9
COc1ccccc1N1CCN(C/C(C)=C/c2ccccc2)CC1,-4,-3,-1,84*,7,-11
CC(C)C(=O)Nc1cc(=O)[nH]c2ncnn12,8,0,0,5,0,10
O=C(OC1CCOC1=O)c1cncc(Br)c1 (configuration not stated),1,-3,-1,-15,43*,3
